Experimental findings from ChEMBL document CHEMBL1250529, “Retinobenzaldehydes as proper-trafficking inducers of folding-defective P23H rhodopsin mutant responsible for retinitis pigmentosa” (Bioorg Med Chem, 2010) are described below.

The structures appear in SMILES notation. Calls of active or inactive are those of the source. The rule behind the calls is not given here.

The nature of series [1]: Cytotoxicity against HEK293 cells by WST-1 assay. Type of series: cell-based. Conditions: human. The method in brief: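 HEK293 cells, poly-Lys-coated wells (1 × 10^4 cells/well), grown 16–20 h, then exposed to compounds in DMEM/5% FBS (0.1% DMSO final) for 20–22 h. WST-1 added, 2 h, A405 read. Viability = treated/vehicle absorbance after background (no-cell wells) subtraction; CC50 derived from dose curves.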
In general terms: Tetrazolium dyes change colour on reduction, which living cells bring about.

Series [2] relates to Rhodopsin (Homo sapiens), P08100 [P23H]. The series can be described thus: Induction of subcellular localization of HA-tagged human rhodopsin P23H mutant on HEK293 cell surface by immunofluorescence microscopy. The series is classed as cell-based.
For series [3], the system named is HEK293. In words: Upregulation of HA-tagged rhodopsin P23H expression in HEK293 cell surface by ELISA. The series is classed as functional, cell-based. Conditions: Homo sapiens. In short, it runs like this: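 HEK293 in poly-lysine-coated wells transfected with HA-tagged human P23H rhodopsin; 2–3 h later compounds in DMEM/5% FBS (0.1% DMSO final) for 20 h. Non-permeabilized cells fixed, blocked, HRP-anti-HA 1.5 h rt, chemiluminescent readout. Background-subtracted signal expressed relative to untreated cells (=1.0); ≥2 independent experiments (n >4).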
In general terms: ELISA stands for enzyme-linked immunosorbent assay.

A word on the CC50: it is the concentration giving 50% cytotoxicity. A lower CC50 goes with harm at low concentration. Turning to `CC(C)(C)c1cc(C(=O)OCc2ccc(C=O)cc2)cc(C(C)(C)C)c1`, in series [1], the CC50 worked out at 34 µM. This lies in the double-digit micromolar range.

Regarding `CC(C)(C)c1cccc(C(=O)OCc2ccc(C=O)cc2)c1`, the midpoint of cytotoxicity in series [1], the CC50, lay at 73 µM.

Consider `O=Cc1ccc(COC(=O)c2ccc3c(c2)CCCC3)cc1`, for which the 50% cytotoxic concentration (CC50) in series [1] was more than 100 µM.

As for `CC1=C(/C=C/C(C)=C\C=C\C(C)=C\C=O)C(C)(C)CCC1` [ISO RHODOPSIN], in series [2], the outcome was Active. Moreover, the midpoint of cytotoxicity in series [1], the CC50, lay at 28 µM. Besides, the Activity result in series [3] is “Dose-dependent effect”.

With `O=C(OCc1ccc(B(O)O)cc1)c1cc(C(F)(F)F)cc(C(F)(F)F)c1`, the half-maximal cytotoxic concentration (CC50) in series [1] amounted to 49 µM.

For `CC1=C(/C=C/C(C)=C/C=C\C(C)=C\C=O)C(C)(C)CCC1` [RHODOPSIN], the result in series [2] was Active. Also, in series [1], the 50% cytotoxic concentration (CC50) turned out to be 23 µM. Besides, the Activity entry in series [3] was “Dose-dependent effect”.

Regarding `O=Cc1ccc(COC(=O)c2cc(C(F)(F)F)cc(C(F)(F)F)c2)cc1`, in series [1], the CC50 is more than 100 µM.

On to `CC(C)(C)c1ccc(C(=O)OCc2ccc(C=O)cc2)cc1`, for which half-maximal cytotoxicity in series [1] (CC50) was put at 63 µM.

With `CC1(C)CCC(C)(C)c2cc(C(=O)OCc3ccc(C=O)cc3)ccc21`, it took 48 µM to reach half-maximal cytotoxicity in series [1] (CC50).

In series [1], `O=C(O)c1ccc(COC(=O)c2cc(C(F)(F)F)cc(C(F)(F)F)c2)cc1` came in with a 50% cytotoxic concentration (CC50) of more than 100 µM.

`CC1(C)CCC(C)(C)c2cc(C(=O)NCc3ccc(C=O)cc3)ccc21` had a CC50 in series [1] of 49 µM.

`NC(=O)c1ccc(COC(=O)c2cc(C(F)(F)F)cc(C(F)(F)F)c2)cc1` registered a CC50 in series [1] of more than 100 µM.
